TbHK1 inh – blocks Trypanosoma brucei hexokinase 1 activity; 220,000 compounds, 0.11% hits; inhibition, % at 10 µM; recombinant TbHK1, G6PDH-coupled NADH A340;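 active = inhibition of 50% or more in the single-dose primary screen; inactive = inhibition below 50%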
Runt-CBFb FRET – Runt domain-CBFb interaction inhibition; Cerulean-Runt/Venus-CBFb FRET ratio 530/480, 1 h; inhibition, % at 20 µM; 220,000 compounds, 0.46% hits;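 active = inhibition over about 50% at 20 µM in the single-dose screen, limit read from the data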;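 also: 0% = DMSO wells and 100% = excess unlabeled CBFb competitor control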
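Doses: 20 µM compound in 1% DMSO | Material: Cerulean-labeled Runt domain protein | Amount: Each fluorescent fusion protein 100 nM | Schedule: Two 1 h room-temperature incubations shielded from light | Measured by: FRET fluorescence | Evaluation: Loss of energy transfer signal | Controls: Unlabeled CBFb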
Hck-Nef inh – inhibitors of human Hck kinase activated by Nef. P08631. Recombinant Hck-YEEI plus Nef, Z-Lyte FRET kinase assay. inhibition, % at 20 µM. 220,000 compounds, 0.68% hits. AID 463187;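 active = Hck-Nef kinase inhibition above about 50%, limit read from the data; inactive = inhibition below that limit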;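 also: 0% = DMSO with Hck plus Nef and 100% = Hck alone without Nef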
Target sequence (P08631 whole entry, looked up): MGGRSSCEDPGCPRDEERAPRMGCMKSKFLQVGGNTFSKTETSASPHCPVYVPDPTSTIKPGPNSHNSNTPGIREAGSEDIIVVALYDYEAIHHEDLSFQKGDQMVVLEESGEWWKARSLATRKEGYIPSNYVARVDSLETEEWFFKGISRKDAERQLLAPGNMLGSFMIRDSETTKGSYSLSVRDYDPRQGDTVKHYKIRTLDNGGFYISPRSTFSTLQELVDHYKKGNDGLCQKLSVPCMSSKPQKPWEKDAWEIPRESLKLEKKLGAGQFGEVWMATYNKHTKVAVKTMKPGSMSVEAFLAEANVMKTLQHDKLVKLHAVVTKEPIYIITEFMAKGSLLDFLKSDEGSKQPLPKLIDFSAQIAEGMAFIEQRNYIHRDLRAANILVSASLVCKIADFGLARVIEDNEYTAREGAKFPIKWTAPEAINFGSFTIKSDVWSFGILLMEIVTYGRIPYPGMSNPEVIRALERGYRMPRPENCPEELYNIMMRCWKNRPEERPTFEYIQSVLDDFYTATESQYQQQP
Runt-SMMHC FRET – blocks binding of human RUNX1 Runt domain to CBFb-SMMHC | inhibition, % at 20 µM | AID 1434 | Cerulean-Runt/Venus-CBFb-SMMHC FRET ratio 530/480, 1 h | 220,000 compounds, 0.74% hits;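 active = mean inhibition across duplicate retests at 20 µM reaching about 50%, limit read from the data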;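 also: 0% = DMSO wells and 100% = wells with excess untagged CBFb-SMMHC; inhibitors lower the FRET ratio by blocking Runt binding to CBFb-SMMHC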
RanGTP-Imp inh – disruptors of Ran-importin-beta complex formation – biochemical, FRET, CFP-Ran, YFP-importin-beta, homogeneous, primary screen; cell-free CFP-Ran/YFP-importin-beta FRET ratio; inhibition, % (test concentration not listed); 300,000 compounds, 1.1% hits; AID 2216;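 active = more than half of the replicate wells show a fall in the fluorescence ratio signal beyond about 16%, limit read from the data, passing the limit was not always enough; inconclusive = exactly half of the replicate wells pass the set limit; inactive = fewer than half of replicates pass the limit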;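 also: 0% = DMSO wells and 100% = Ran loaded with GDP instead of GTP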
An asterisk follows results filed as active; ? = inconclusive; / = not tested or not shown. Most compounds without a hit are left out; they make up all but 1.9% or so of the library.

SMILES | TbHK1 inh | Runt-CBFb FRET | Hck-Nef inh | Runt-SMMHC FRET | RanGTP-Imp inh
Cc1cccn2c(=O)c3cc(C(=O)NCCCN4CCCC4=O)n(C)c3nc12 | -17 | 0 | 42 | 6 | 1
CCCN(CCC)CC(O)Cn1cc(/C=C/C(=O)c2cccs2)c2ccccc21 (stereo not drawn) | 8 | -155 | -5 | -15 | 2
CC(C)(C)OC(=O)N1CCN(CCNC(=O)c2ccccc2)CC1 | / | / | / | / | -3
N#Cc1cc(N)ccc1-n1cccc1 | -17 | 4 | 9 | 1 | 3
Cc1ccc(C2=C/C(=C/c3cccnc3)C(=O)O2)c(C)c1 | -8 | 2 | 2 | -2 | 34*
CN(Cc1ccccc1)C1=CC(=[N+]2CCCCC2)CC(C)(C)C1 | -108 | -11 | 1 | 8 | 4
CC1=Nc2ccccc2/C1=C/c1sc(=N)n(-c2nccs2)c1O | -2 | -42 | 1 | -112 | 23*
CC(C)(C)Nc1c2ccccc2nc2ccccc12 | / | / | / | / | 28*
CCCCOc1ccccc1C1C(C(=O)OC)=CN(CC)C=C1C(=O)OC | 0 | 10 | 62* | -21 | 107*
CCOC(=O)N1CCN(C(=O)Cn2nc(C)n3nc(-c4ccccc4)cc3c2=O)CC1 | / | / | / | / | 0
N#CC1=C(N)Oc2cc(N)ccc2C1c1ccc(F)cc1F (stereo not drawn) | / | / | / | / | 125*
Cn1c(N2CCN(C(c3ccccc3)c3ccccc3)CC2)nc2c1c(=O)[nH]c(=O)n2C | / | / | / | / | -1
CC(=O)Oc1cc2oc(=O)c3c(c2cc1Cl)CCC3 | -21 | 81* | 111* | 178* | 11
CC(=O)c1cc(NC(=O)c2ccc([N+](=O)[O-])cc2)c(=O)oc1C | -13 | 21 | 8 | 16 | -1
O=C(O)C1CCCCC1C(=O)Nc1nc(-c2ccc(Cl)s2)cs1 (stereo not drawn) | 10 | 17 | 70* | 8 | -4
CCc1nnc(NC(=O)c2sc3nc4c(cc3c2N)CCCCC4)s1 | -43 | 44 | 43 | / | ?
Cc1c(C)n(Cc2ccc(F)cc2)c2ccc(C(=O)N3CCN(c4ccccn4)CC3)cc12 | / | / | / | / | -1
Cc1ccc(Nc2[nH]c(=O)c3ccccc3c2C(=O)c2ccccc2)cc1 | / | / | / | / | 27*
Cc1ccc(C(=O)Oc2cccnc2)cc1[N+](=O)[O-] | 0 | 102* | 5 | 2 | 1
Cn1nccc1C(=O)Nc1sc2c(c1C#N)CCCC2 | / | / | / | / | -3
COc1ccc(NC(=O)CS(=O)CC(=O)Nc2ccc(NC(C)=O)cc2)cc1 (stereo not drawn) | / | / | / | / | 6
Cc1ccc(/C=N/NC(=O)CC2N=C(Cc3ccccc3)NNC2=O)cc1 (stereo not drawn) | -5 | / | 8 | / | 1
CCCn1nc(NC(=O)COC)c2cc3cc(C)ccc3nc21 | / | / | / | / | 23*
Cc1c(NC(=O)CN2C(=O)NC(CCc3ccccc3)C2=O)c(=O)n(-c2ccccc2)n1C (stereo not drawn) | 3 | 0 | -7 | 2 | 34*
Cc1ccc(S(=O)(=O)Nc2cccc(Cl)c2)cc1NC(=O)c1cccnc1 | 3 | -1 | 24 | 1 | 62*
SMILES | TbHK1 inh | Runt-CBFb FRET | Hck-Nef inh | Runt-SMMHC FRET | RanGTP-Imp inh
Cc1sc(NC(=O)COc2ccccc2)c(C#N)c1-c1ccccc1 | 35 | 1 | 1 | 0 | 1
COc1ccccc1-[n+]1c(C)cc(/C=C2\Sc3ccccc3N2C)cc1C | 9 | 6 | -32 | 63* | 1
CC(C)OC(=O)c1c2nc3ccccc3nc2n2c1[nH]c(=O)c1ccccc12 | 2 | 17 | 1 | 62* | 11
Cc1cc(C)cc(NC(=O)C(NCCN2CCOCC2)c2ccccc2)c1 (stereo not drawn) | 0 | -2 | 12 | 3 | 0
Cc1cc2oc(C(=O)Nc3ccc(S(=O)(=O)Nc4nccs4)cc3)cc(=O)c2cc1Cl | -14 | -14 | 9 | -14 | -3
N#Cc1c(-c2ccncc2)c2c([nH]c1=S)CCCC2 | 5 | 10 | 2 | 9 | 3
Cc1ccc2c(c1)c1ccc3c(c1n2C)C(=O)C=CC3=O | 2 | 55* | 13 | 32 | /
N#C/C(=C\c1c(N2CCCCCC2)nc2ccccn2c1=O)C(=O)NC1CCS(=O)(=O)C1 (stereo not drawn) | -9 | 4 | 6 | 82* | 0
CC12CC3(C)CC(C)(C1)CC(C(=O)NCc1ccccn1)(C2)C3 | -4 | -5 | -1 | -2 | 34*
Cc1ccc(-n2c(=O)c3cc4c(=O)n(-c5ccc(C)c(C)c5)c(=O)c4c(C(=O)c4ccc(C(=O)O)cc4)c3c2=O)cc1C | -14 | 32 | 92* | -42 | 2
Nc1cc(=O)[nH]c(SCC(=O)Nc2cccc(Cl)c2)n1 | -6 | 0 | -1 | 1 | ?
CCC1CCc2sc(C(=O)NCC(c3ccc(OC)cc3)N3CCCC3)cc2C1 (stereo not drawn) | / | / | / | / | 2
Cc1ccc(/C=N/n2c(-c3cccc(Cl)c3)n[nH]c2=S)o1 | -14 | 17 | 8 | 9 | 2
Cc1cc(NCCN2CCCCC2)n2c(nc3ccccc32)c1C#N | 0 | 6 | 29 | 14 | 8
CCN1C(=NCCc2cccs2)N[C@@H](c2cccs2)C(C(=O)OC)=C1C | / | / | / | / | 31*
CCc1c(C)c(C#N)c2nc3ccccc3n2c1-n1nc(C)cc1C | -11 | -20 | 0 | -63 | -4
COc1ccc(CNC(=O)c2ccccc2SCC(=O)N2CCCC2)cc1OC | / | / | / | / | 2
O=C(NCc1ccco1)c1cnn2c1NC(c1ccc(Br)cc1)CC2C(F)(F)F (stereo not drawn) | -14 | 0 | 1 | 7 | 25*
O=C(O)c1ccc(-c2ccc(/C=C3\NC(=O)N(Cc4ccc(Cl)cc4)C3=O)o2)cc1 | -9 | 98* | 18 | 84* | /
Cc1ccc(Cn2c(=N)c(C(=O)NCC3CCCO3)cc3c(=O)n4ccccc4nc32)cc1 (stereo not drawn) | / | / | / | / | 161*
Cc1ccc(Cn2c(=N)c(C(=O)NCC3CCCO3)cc3c(=O)n4cccc(C)c4nc32)cc1 (stereo not drawn) | / | / | / | / | -3
N=c1c(C(=O)NCC2CCCO2)cc2c(=O)n3ccccc3nc2n1Cc1ccccc1 (stereo not drawn) | / | / | / | / | 180*
Cc1ccccc1NC(=S)C1=C(O)c2sccc2N(C)S1(=O)=O | -33 | 29 | -19 | 50* | 89*
COc1ccc(C(=O)/C=C/Nc2ccc(S(=O)(=O)Nc3nc(C)cc(C)n3)cc2)c(OC)c1 | -46 | 38 | 44 | 81* | 0
Cc1cccn2c(=O)c3cc(C(=O)NCc4ccco4)c(=N)n(C4CCCCC4)c3nc12 | / | / | / | / | 130*
CCN(CC)c1ccc(/C=N/NC(=O)c2ccoc2C)cc1 | -64 | 8 | 61* | 21 | -2
COc1ccc(C(=O)NCCNc2nc3ccc(C)cc3cc2C#N)cc1OC | / | / | / | / | 77*
COc1ccc(C)cc1NC(=O)CSc1ccc(-c2ccco2)nn1 | / | / | / | / | 2

Screens as filed in PubChem.
